Active and inactive are the calls of the source. Where only a bound is given, the exact number is not on record here.

Series [1] deals with T1, Cytochrome P450 26A1 (Homo sapiens, UniProt O43174).
T1 sequence (O43174 whole entry): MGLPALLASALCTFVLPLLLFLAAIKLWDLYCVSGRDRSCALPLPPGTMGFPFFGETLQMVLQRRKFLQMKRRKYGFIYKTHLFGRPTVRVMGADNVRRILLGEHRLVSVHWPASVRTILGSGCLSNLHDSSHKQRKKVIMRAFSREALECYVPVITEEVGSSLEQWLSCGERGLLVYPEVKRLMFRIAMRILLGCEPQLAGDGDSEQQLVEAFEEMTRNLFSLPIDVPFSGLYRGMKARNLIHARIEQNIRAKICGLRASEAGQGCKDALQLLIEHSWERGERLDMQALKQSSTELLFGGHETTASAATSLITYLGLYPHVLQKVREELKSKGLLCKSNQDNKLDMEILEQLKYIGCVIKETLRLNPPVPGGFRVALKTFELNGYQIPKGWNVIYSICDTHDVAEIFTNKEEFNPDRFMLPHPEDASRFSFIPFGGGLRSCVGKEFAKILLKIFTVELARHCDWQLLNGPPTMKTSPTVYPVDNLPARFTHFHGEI
Kind of series: Inhibition of CYP26A1 in human MCF7 cell microsomes using [3H]ATRA after 1 hr by scintillation counting. Further details: species or system Microsome. In outline: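 Cell-free assay on MCF7 CYP26A1 microsomes with [11,12-3H]all-trans-retinoic acid as substrate. IC50 taken from the best fit of a four-point dose-response curve.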

Series [2] deals with SH-SY5Y. Kind of series: Induction of CYP26A1 mRNA expression in human SH-SY5Y cells at 1 uM after 72 hrs by RT-PCR analysis in presence of 0.1 uM of all-trans retinoic acid. It counts as functional. In outline:
(§1)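 SH-SY5Y cells exposed 72 h to test agent at 1 μM alone or with 0.1 μM ATRA. Total RNA extracted, reverse transcribed, and quantified by real-time PCR with TaqMan probes for CYP26A1 and β-actin. CYP26A1 was normalized to β-actin and reported as fold increase over cells given ATRA alone.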

The target in series [3] is T2, CYP1A2 (Homo sapiens, UniProt P05177).
T2 sequence (P05177 whole entry): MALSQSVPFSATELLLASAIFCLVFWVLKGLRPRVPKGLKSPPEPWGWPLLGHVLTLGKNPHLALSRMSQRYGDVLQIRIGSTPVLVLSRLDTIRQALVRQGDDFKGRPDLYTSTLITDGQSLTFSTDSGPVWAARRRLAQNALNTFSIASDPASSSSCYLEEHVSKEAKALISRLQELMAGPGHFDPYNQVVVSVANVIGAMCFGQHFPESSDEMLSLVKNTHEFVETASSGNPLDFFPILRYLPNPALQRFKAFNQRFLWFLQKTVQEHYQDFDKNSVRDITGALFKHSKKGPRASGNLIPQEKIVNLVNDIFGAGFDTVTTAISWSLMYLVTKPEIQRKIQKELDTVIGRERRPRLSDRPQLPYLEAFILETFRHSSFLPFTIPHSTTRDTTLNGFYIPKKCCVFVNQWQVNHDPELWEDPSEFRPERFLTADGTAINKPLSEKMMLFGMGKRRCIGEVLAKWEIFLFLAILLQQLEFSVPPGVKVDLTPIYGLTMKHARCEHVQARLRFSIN
Kind of series: Inhibition of CYP1A2 in human liver microsomes at 0.4 uM. It counts as ADME, Microsome.

Series [4] addresses CYP3A4 (Homo sapiens, UniProt P08684). The series is described as follows: Inhibition of CYP3A4 in human liver microsomes at 0.4 uM. Format: ADME, Microsome. (Liver microsomes are vesicles of endoplasmic reticulum, rich in cytochrome P450 enzymes.)
For series [5], the target named is CYP2C9 (Homo sapiens, UniProt P11712). The series is described as follows: Inhibition of CYP2C9 in human liver microsomes at 0.4 uM. Format: ADME, Microsome.
Sequence of CYP2C9 (P11712 whole entry): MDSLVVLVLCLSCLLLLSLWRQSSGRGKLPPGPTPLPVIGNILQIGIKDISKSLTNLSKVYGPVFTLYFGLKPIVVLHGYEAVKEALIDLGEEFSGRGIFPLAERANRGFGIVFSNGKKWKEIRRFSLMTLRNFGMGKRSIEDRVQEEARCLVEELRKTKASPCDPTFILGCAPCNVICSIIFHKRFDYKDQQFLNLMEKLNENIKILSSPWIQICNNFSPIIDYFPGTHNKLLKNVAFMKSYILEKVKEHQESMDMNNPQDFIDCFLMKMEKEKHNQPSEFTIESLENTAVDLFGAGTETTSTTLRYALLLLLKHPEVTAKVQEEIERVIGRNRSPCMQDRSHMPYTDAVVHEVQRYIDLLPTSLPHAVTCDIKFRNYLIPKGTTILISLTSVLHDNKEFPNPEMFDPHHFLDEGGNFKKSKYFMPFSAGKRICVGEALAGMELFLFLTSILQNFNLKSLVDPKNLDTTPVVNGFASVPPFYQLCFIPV
Series [6] deals with CYP2C19 (Homo sapiens, UniProt P33261). The series is described as follows: Inhibition of CYP2C19 in human liver microsomes at 0.4 uM. It counts as ADME, Microsome.
Sequence of CYP2C19 (P33261 whole entry): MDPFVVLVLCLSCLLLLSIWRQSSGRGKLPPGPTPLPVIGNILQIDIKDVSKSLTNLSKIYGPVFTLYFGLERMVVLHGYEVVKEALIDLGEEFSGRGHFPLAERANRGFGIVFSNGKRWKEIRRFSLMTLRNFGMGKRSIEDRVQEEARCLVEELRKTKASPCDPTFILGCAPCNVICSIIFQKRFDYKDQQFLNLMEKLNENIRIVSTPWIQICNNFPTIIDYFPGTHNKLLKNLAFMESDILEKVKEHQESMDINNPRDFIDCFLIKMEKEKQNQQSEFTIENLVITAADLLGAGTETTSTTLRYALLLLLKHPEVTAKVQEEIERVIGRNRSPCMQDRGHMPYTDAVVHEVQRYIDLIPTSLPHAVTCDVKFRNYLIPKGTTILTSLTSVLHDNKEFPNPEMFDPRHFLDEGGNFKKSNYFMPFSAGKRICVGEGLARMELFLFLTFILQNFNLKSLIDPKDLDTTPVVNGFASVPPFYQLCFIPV
The target in series [7] is CYP2D6 (Homo sapiens, UniProt P10635). Kind of series: Inhibition of CYP2D6 in human liver microsomes at 0.4 uM. Format: ADME, Microsome.
Sequence of CYP2D6 (P10635 whole entry): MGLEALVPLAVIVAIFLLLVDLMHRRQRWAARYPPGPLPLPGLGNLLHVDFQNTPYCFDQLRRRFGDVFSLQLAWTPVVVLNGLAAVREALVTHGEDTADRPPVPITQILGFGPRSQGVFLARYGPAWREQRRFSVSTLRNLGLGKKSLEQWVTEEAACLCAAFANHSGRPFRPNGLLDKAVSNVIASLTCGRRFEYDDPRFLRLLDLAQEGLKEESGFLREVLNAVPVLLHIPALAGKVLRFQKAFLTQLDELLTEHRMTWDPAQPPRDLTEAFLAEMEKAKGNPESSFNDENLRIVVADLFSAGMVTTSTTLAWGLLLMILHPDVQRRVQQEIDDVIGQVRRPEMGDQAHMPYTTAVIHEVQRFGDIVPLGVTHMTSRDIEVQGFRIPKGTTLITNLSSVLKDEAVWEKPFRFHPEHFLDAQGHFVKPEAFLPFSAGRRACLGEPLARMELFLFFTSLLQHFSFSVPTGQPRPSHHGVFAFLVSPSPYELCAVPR
The target in series [8] is T3, Cytochrome P450 1A2 (Homo sapiens, UniProt P05177).
T3 sequence (P05177 whole entry): T2 sequence (P05177 whole entry)
Kind of series: Inhibition of CYP1A2 in human liver microsomes. It counts as ADME, Microsome.

The target of series [9] is Cytochrome P450 2C9 (Homo sapiens, UniProt P11712). The series is described as follows: Inhibition of CYP2C9 in human liver microsomes. It counts as ADME, Microsome.
Sequence of Cytochrome P450 2C9 (P11712 whole entry): as the sequence (P11712 whole entry) above
The target in series [10] is Cytochrome P450 2D6 (Homo sapiens, UniProt P10635). The series is described as follows: Inhibition of CYP2D6 in human liver microsomes. It counts as ADME, Microsome.
Sequence of Cytochrome P450 2D6 (P10635 whole entry): as the sequence (P10635 whole entry) above
Series [11] has as its system Salmonella typhimurium. Kind of series: Mutagenic activity in Salmonella Typhimurium TA98 by Ames test in presence of S9 mixture. It counts as toxicity, organism-based. The settings on record: salmonella enterica subsp. enterica serovar typhimurium. In a few lines: (§2)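 Ames screen with Salmonella typhimurium strains TA98 and TA100, run with and without S-9 mix.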
(In the Ames test, an excess of revertant colonies over the control signals mutagenicity.)

Series [12] relates to Salmonella typhimurium. The series is described as follows: Mutagenic activity in Salmonella Typhimurium TA100 by Ames test in presence of S9 mixture. Format: toxicity, organism-based. The conditions noted are these: salmonella enterica subsp. enterica serovar typhimurium. In outline:
as §2

Series [13] can be described thus: Half life in human liver microsomes. Format: ADME, Microsome.
In series [14] the test system is SH-SY5Y. The series is described as follows: Induction of CYP26A1 mRNA expression in human SH-SY5Y cells at 1 uM after 72 hrs by RT-PCR analysis. Format: functional, cell-based. In a few lines:
as §1

Sequence of CYP3A4 (P08684 whole entry): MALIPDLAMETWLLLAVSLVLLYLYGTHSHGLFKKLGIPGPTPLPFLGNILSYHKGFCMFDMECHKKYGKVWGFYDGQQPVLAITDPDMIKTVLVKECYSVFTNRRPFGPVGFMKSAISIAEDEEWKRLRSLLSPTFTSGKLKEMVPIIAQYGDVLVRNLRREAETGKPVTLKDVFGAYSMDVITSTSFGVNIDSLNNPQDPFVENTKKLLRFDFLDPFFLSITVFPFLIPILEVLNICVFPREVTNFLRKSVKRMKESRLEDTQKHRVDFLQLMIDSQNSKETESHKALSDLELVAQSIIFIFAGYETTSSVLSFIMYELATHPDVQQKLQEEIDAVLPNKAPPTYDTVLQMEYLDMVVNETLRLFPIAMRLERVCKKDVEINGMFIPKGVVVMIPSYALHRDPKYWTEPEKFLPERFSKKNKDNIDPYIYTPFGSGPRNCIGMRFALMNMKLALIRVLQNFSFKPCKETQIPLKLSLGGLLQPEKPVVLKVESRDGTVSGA

For the molecule `COC(=O)C(C)(C)C(c1ccc(Nc2nc3ccccc3o2)cc1)n1ccnc1` (stereo not drawn), the concentration for half-maximal inhibition (IC50) – broadly, the concentration that gives 50% inhibition – in series [1] was found to be 10 nM. In addition, the result in series [2] was Active. For the same molecule, the inhibition (in general, the share of the control response that was lost under treatment) at 0.4 µM in [3] came to 31%; in [4], 84%; in series [5], 45%; in series [6] it was 13%; in [7] it was 55%.
`COC(=O)C(C)(C)C(c1ccc(Nc2ccccc2)cc1)n1ccnc1` (stereo not drawn): it took 10 nM to reach half-maximal inhibition in [1] (IC50). Further, in series [2], the outcome was Active.
As for `CCOc1ccc2ccccc2c1Nc1ccc(C(n2ccnc2)C(C)(C)C(=O)OC)cc1` (stereo not drawn), the IC50 in series [1] was found to be 125 nM.
In [1], `COC(=O)C(C)(C)C(c1ccc(Nc2ccc3c(c2)OCO3)cc1)n1ccnc1` (stereo not drawn) gave an IC50 of 8 nM. The outcome in [2] was Active.
For `COC(=O)C(C)(C)C(c1ccc(Nc2ccc3cc(O)ccc3c2)cc1)n1ccnc1` (stereo not drawn), inhibition in [1] was half-maximal at 3 nM (IC50). Besides, the result in series [2] was Active.
As to `COC(=O)[C@@H](C)[C@H](c1ccc(Nc2ccc3ccccc3c2)cc1)n1ccnc1` (relative stereo), it took 140 nM to reach half-maximal inhibition in series [1] (IC50). That is a sub-micromolar value.
`COC(=O)C(C)(C)C(c1ccc(Nc2nc3ccccc3s2)cc1)n1ccnc1` (stereo not drawn) yielded a half-maximal inhibitory concentration (IC50) in [1] of 100 nM. For the same molecule, the inhibition at 0.4 µM in [3] turned out to be 38%; in series [4], 46%; in [5] it was 87%; in series [6], 91%; in series [7] it was 11%.
As for `COC(=O)C(C)(C)C(c1ccc(Nc2ccc3cc(OC)ccc3c2)cc1)n1ccnc1` (stereo not drawn), it took 8 nM to reach half-maximal inhibition in [1] (IC50).
In series [1], `COC(=O)C(C)(C)C(c1ccc(Cc2ccc3ccccc3c2)cc1)n1ccnc1` (stereo not drawn) gave an IC50 above 1000 nM.
Same read-out and setting: the figure for `COC(=O)C(C)(C)C(c1ccc(Nc2ccc(-c3ccccc3)cc2)cc1)n1ccnc1` (stereo not drawn) is 250 nM; for `COC(=O)[C@H](C)[C@H](c1ccc(Nc2ccccc2)cc1)n1ccnc1` (relative stereo) it is 26 nM.
Molecule `COC(=O)[C@H](C)[C@H](c1ccc(Nc2ccc3ccccc3c2)cc1)n1ccnc1` (relative stereo) gave an IC50 in series [1] of 50 nM. The outcome in [2] was Active.
In series [1], `COC(=O)C(C)(C)C(c1ccc(Oc2ccc3ccccc3c2)cc1)n1ccnc1` (stereo not drawn) registered a half-maximal inhibitory concentration (IC50) above 1000 nM.
As to `COC(=O)C(C)(C)C(c1ccc(Nc2ccc3ccccc3c2)cc1)n1ccnc1` (stereo not drawn), the IC50 is 3 nM in [1], 1200 nM in series [8], 1500 nM in series [9] and 600 nM in series [10]. In series [2], the “fold change (FC)” value was determined as 5.8. In addition, the inhibition at 0.4 µM was 21% in series [3]; 60% in series [4]; 41% in [5]; 11% in series [6]; 25% in series [7]. The Activity entry in series [11] and in series [12] was “Non-toxic” throughout. The half-life (in general, the time needed for the level to fall by half in the phase considered) in series [13] was 5 h.
`C[C@H]([C@@H](c1ccc(Nc2nc3ccccc3s2)cc1)n1ccnc1)N(C)C`: the half-inhibitory concentration (IC50) was 10 nM in [1], 8300 nM in series [8], 5900 nM in series [9] and 3900 nM in [10]. The result in series [14] was inactive. Besides, the “fold change (FC)” value in [2] came to 4.7.
`COC(=O)[C@@H](C)[C@H](c1ccc(Nc2ccccc2)cc1)n1ccnc1` (relative stereo): the IC50 in [1] is 40 nM. The outcome in series [2] was Active.
As to `Clc1cccc(C(c2ccc3[nH]cnc3c2)n2ccnc2)c1` (stereo not drawn) [LIAROZOLE], the result in series [14] was inactive. For the same molecule, in series [2], the “fold change (FC)” value turned out to be 2.3.
Consider `COC(=O)C(C)(C)C(c1ccc(Nc2cccc3ccccc23)cc1)n1ccnc1` (stereo not drawn), for which, in series [1], inhibition was half-maximal at 6 nM (IC50). Also, in series [2], the outcome was Active. Moreover, the inhibition at 0.4 µM in series [3] turned out to be 15%; in [4], 75%; in series [5], 48%; in series [6] it was 49%; in [7], 53%.

Source of the values: ChEMBL document CHEMBL1764976, “Small molecule inhibitors of retinoic acid 4-hydroxylase (CYP26): synthesis and biological evaluation of imidazole methyl 3-(4-(aryl-2-ylamino)phenyl)propanoates” (J Med Chem, 2011).
